Pf gamet viab = inhibitors of late stage P. falciparum gametocyte viability. P. falciparum stage V gametocytes, ATP luminescence, 24 h. inhibition, % at 10.9 µM. hit rate 0.065% among 150,000;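 active means inhibition above the mean plus 3 SD of compounds within the control limits, set per campaign, cut at about 38% in these data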;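 further: 0% = DMSO wells and 100% = medium only without gametocytes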
bCat nuc transl = beta-catenin nuclear translocation modulation. AID 1665. hit rate 0.3% among 190,000. nuclear translocation activity, % at 5 µM. HeLa beta-catenin nuclear translocation, immunofluorescence imaging;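 active means nuclear translocation activity above 50% at 5 µM, with a well cell count of 50 or more; inconclusive means wells under 50 cells across six images, flagged as toxic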;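 further: per-cell ratio of nuclear to cytoplasmic median beta-catenin stain intensity; plate controls were DMSO negative control for no effect and GSK-3 inhibitor IX positive control for full effect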
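Test system: human HeLa cell line; Doses: 5 µM primary, 0.02–20 µM confirmation; Incubation: 24 h compound exposure, 37°C; Detection: beta-catenin immunofluorescence imaging with DAPI; Read-out: beta-catenin nuclear/cytoplasmic ratio, % activation.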
MT stabilize HCS = stabilizes microtubules in HeLa cells; hit rate 0.83% among 200,000; AID 2205; % tubulin-high responders, % at 10 µM; HeLa tubulin immunostaining HCS, 24 h; share of cells brighter than vehicle mean+2SD;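 active means plate Z-score above 3 for both tubulin-high and condensed-nucleus cell shares, with cell loss under 80%, at 10 µM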;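 further: anti alpha tubulin signal scored within the nucleus-defined area of each cell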
Cl transport mod = modulators of human KCC2 chloride dependent transport | Q9H2X9 | KCC2 cells, thallium flux FluoZin-2 fluorescence | B-score of Tl+ flux slope (higher = more flux/activation; lower = inhibition) at 10 µM | hit rate 2.2% among 190,000 | AID 1456;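 active means thallium flux slope and its plate-corrected score both differing from the plate sample mean at a set confidence after two filtering rounds, in either direction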;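 further: slope of fluorescence scaled to starting intensity during 10 to 20 s after thallium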
Target sequence (Q9H2X9 whole entry, looked up): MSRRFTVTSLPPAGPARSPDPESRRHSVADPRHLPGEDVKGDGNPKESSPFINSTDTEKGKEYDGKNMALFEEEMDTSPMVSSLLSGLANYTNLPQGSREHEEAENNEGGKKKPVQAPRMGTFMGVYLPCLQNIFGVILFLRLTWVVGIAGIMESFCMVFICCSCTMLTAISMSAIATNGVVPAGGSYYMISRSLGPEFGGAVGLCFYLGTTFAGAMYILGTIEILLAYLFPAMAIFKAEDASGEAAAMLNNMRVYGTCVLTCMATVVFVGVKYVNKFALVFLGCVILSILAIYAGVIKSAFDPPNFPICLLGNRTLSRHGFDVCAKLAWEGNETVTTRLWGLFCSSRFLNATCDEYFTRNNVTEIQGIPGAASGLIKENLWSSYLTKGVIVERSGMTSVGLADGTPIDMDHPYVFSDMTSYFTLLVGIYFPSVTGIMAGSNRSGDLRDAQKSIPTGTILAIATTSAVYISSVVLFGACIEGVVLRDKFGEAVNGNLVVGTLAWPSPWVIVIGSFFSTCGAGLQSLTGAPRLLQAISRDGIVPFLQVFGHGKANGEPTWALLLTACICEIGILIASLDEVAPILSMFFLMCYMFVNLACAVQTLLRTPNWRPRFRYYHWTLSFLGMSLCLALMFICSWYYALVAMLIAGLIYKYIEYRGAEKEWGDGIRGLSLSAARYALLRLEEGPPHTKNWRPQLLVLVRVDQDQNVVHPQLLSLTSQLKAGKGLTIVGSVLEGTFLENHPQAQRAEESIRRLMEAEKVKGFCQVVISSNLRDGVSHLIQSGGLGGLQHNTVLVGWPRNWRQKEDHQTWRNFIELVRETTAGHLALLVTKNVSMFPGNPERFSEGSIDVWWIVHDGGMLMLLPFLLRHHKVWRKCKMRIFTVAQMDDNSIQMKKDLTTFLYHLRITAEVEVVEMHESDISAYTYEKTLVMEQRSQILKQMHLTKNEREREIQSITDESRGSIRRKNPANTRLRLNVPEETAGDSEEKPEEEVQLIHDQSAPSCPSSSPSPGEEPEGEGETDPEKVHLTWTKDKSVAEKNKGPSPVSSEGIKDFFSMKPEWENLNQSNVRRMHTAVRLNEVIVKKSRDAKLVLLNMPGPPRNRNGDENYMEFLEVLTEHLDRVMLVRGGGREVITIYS
WT yeast gro inh = growth inhibition of WT yeast, mitochondrial fusion screen; mitochondrial fusion phenotypic screen, WT strain; inhibition, % at 10 µM; AID 1362; hit rate 2.1% among 190,000; in the data active means inhibition above about 58%; tested in S. cerevisiae
KCC2 sec1 = KCC2 (human) modulation, secondary assay; shares compounds with Cl transport mod; HEK293-KCC2, thallium flux, FluoZin2 fluorescence; hits give high values; normalised thallium flux (F/F0 slope) at 10 µM; hit rate 15% among 3,700; AID 1713;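 active means thallium flux slope above the same plate's solvent-only control mean plus 3 SD; inconclusive means the two replicate wells disagree; inactive means no significant difference from solvent-only control wells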
KCC2 bumet counter = bumetanide-insensitive thallium flux in KCC2 cells with ouabain, counter-screen. hit rate 49% among 3,700. shares compounds with Cl transport mod. normalized thallium flux at 10 µM. AID 1714. HEK293-KCC2 + bumetanide/ouabain, thallium flux FluoZin2; hits give high values;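 active means thallium entry rate above the same plate's blocked-transporter control wells by more than 3 SD; inconclusive means the two repeat wells disagree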;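 further: raw slope of fluorescence over initial fluorescence between 10 and 20 s after thallium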
KCC2 sec2 = confirmation of human KCC2 transport modulators; shares compounds with Cl transport mod; HEK293-KCC2, thallium flux FluoZin2 fluorescence; actives lie on both sides; F/F0 rise rate, 10–20 s post-thallium; normalized thallium flux at 10 µM; hit rate 23% among 3,700; AID 1715;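 active means thallium flux slope more than 3 SD above or below the plate's solvent-only control mean, mostly below; inconclusive means the two repeat wells disagreed; inactive means no significant shift from solvent-only controls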;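 further: raw slope with 0.1% DMSO as baseline and bumetanide as block control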
HEK counter1 = acts in parental HEK cells, KCC2 counter-screen | hit rate 46% among 3,700 | shares compounds with Cl transport mod | thallium flux rate (normalised fluorescence) at 10 µM | HEK293 parental cells, thallium flux FluoZin2, ouabain; baseline-ratio fluorescence slope, 10–20 s after thallium | AID 1716;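 active means thallium flux rate significantly above the same plate's solvent-only control wells, beyond their mean plus 3 SD; inconclusive means the two replicate wells gave conflicting results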
KCC2 ouabain = modulates human KCC2 on retest with ouabain | AID 1717 | shares compounds with Cl transport mod | HEK293-KCC2, thallium flux FluoZin2 fluorescence; bidirectional: low = inhibitor, high = activator | hit rate 48% among 3,700 | raw Tl+ flux slope (below DMSO = inhibition, above = activation) at 10 µM;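 active means thallium flux slope beyond 3 SD from same-plate DMSO control mean in most replicates, usually higher, sometimes lower; inconclusive means repeat tests gave conflicting results; inactive means no significant difference from controls in most replicates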;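 further: slope of initial-normalized fluorescence between seconds 10 and 20 after thallium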
HEK counter2 = acts in parental HEK cells, second KCC2 counter-screen; shares compounds with Cl transport mod; HEK293 parental, thallium flux FluoZin-2 fluorescence slope; thallium flux slope at 10 µM; hit rate 33% among 3,700; AID 1718;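 active means thallium flux slope above the same plate's solvent-control mean plus 3 SD in both duplicate wells; inconclusive means duplicate wells that disagreed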;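 further: run without ouabain in cells lacking the KCC2 cotransporter; slope of fluorescence scaled to its starting value between 10 and 20 s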
* hit, by the source's call; ? = inconclusive; nt = no result shown. This is a sample that favours compounds with a hit; in the whole collection about 4% have one here.

SMILES	Pf gamet viab	bCat nuc transl	MT stabilize HCS	Cl transport mod	WT yeast gro inh	KCC2 sec1	KCC2 bumet counter	KCC2 sec2	HEK counter1	KCC2 ouabain	HEK counter2
c1ccc(-c2noc(-c3ccccc3-c3ccccc3)n2)cc1	nt	-0.7	2.5	5.63*	71.6*	0.00644	0.00374	0.0324	0.00737	0.0194	0.0103
CCC(=O)NC(=S)Nc1ccc(Cl)cn1	5.1	-1.6	2.2	0.77	13.4	nt	nt	nt	nt	nt	nt
O=C(NC(=S)Nc1ccc(N2CCOCC2)cc1)c1cccs1	-12.0	1.3	2.8	3.15*	-2.0	0.00968	0.0328*	0.0316	?	0.0229	0.011
CC(C)C(C)NC(=O)COC(=O)/C=C/c1ccc(S(=O)(=O)N2CCc3ccccc32)cc1 (stereo not given)	-9.6	-2.9	1.8	0.994	8.1	nt	nt	nt	nt	nt	nt
CC(C)(C)c1ccc(NC(=O)NC2CCCc3ccccc32)cc1 (stereo not given)	12.7	0.4	nt	0.758	nt	nt	nt	nt	nt	nt	nt
COc1ccc2cc3c(N)nn(C(=O)Cc4ccccc4OC)c3nc2c1	nt	nt	5.4	-1.08	8.8	nt	nt	nt	nt	nt	nt
O=C(OCc1cn(-c2ccc(Cl)c(Cl)c2)nn1)c1ccccc1	nt	-2.2	1.6	0.117	-0.8	nt	nt	nt	nt	nt	nt
Cc1sc2ncnc(SC(C)C#N)c2c1C (stereo not given)	-10.7	nt	3.1	3.76*	-11.6	?	0.0258*	0.0295	0.0105*	?	?
Cc1[nH]n(-c2ccccc2)c(=O)c1/C=N/N1C(=O)c2ccc3c4c(ccc(c24)C1=O)CC3	12.2	-0.4	1.9	11*	27.5	?	0.0209*	0.0319	0.0115*	?	0.0111
COCCCn1c(SCC(=O)NC2CCCCC2)nnc1-c1ccncc1	-2.0	-5.4	1.2	0.329	-30.6	nt	nt	nt	nt	nt	nt
Cc1ccc(SCc2nc3ccccc3[nH]2)cc1	0.8	0.4	2.9	0.307	26.4	nt	nt	nt	nt	nt	nt
O=C(CCc1ccccc1)NC(=S)Nc1cccc(Br)c1	-17.0	nt	3.3	4.84*	58.8*	0.0082	0.0113*	0.0285	0.00862*	?	0.00959
CCOc1cccc(-c2cc(-c3n[nH]c(=S)n3CC)c3ccccc3n2)c1	nt	-3.2	2.0	nt	66.9*	0.00894	0.0724*	0.0306	0.0152*	?	?
O=C(CCc1nnc(-c2ccc3c(c2)OCO3)o1)N1CCC(c2ccc(F)cc2)C1 (stereo not given)	-5.9	-1.9	1.3	-4.83*	-11.4	0.00708	0.00411	0.0225*	0.00619*	0.0135*	?
CCCCCSc1nnc(-c2cc(Br)ccc2N)c(=O)[nH]1	19.6	-1.6	2.7	nt	-13.8	0.00738	?	0.0324	?	?	0.0102
COC(=O)C1=C(C)N(C)C(=O)NC1c1cc2c(cc1[N+](=O)[O-])OCO2 (stereo not given)	-5.4	-1.5	2.6	0.223	3.1	nt	nt	nt	nt	nt	nt
S=c1[nH]nc(-c2ccccc2)c2ccccc12	-4.7	1.1	2.4	nt	10.4	nt	nt	nt	nt	nt	nt
O=C(CSc1nc2cc(Cl)ccc2s1)Nc1cccc(S(=O)(=O)N2CCOCC2)c1	-31.1	4.7	4.9	3.1*	4.2	0.0106	0.0149*	0.0363	?	0.0263*	?
C=CCn1c(=S)[nH]c2sc3c(c2c1=O)CCCC3	-11.8	nt	nt	nt	nt	nt	nt	nt	nt	nt	nt
Cc1ccc(S(=O)(=O)NC(=O)Nc2cc(C)ccc2F)cc1	-8.3	2.5	4.4	-10.9*	4.0	0.0158	?	0.0287	?	0.0174	0.0112
Cn1cc(Br)c(C(=O)NNC(=O)c2ccc(Cl)cc2)n1	12.8	nt	2.8	0.664	-16.1	nt	nt	nt	nt	nt	nt
Clc1ccc(-c2nc(C3CCCCC3)no2)cc1	15.5	-5.2	1.8	-0.347	11.9	nt	nt	nt	nt	nt	nt
O=C(CCc1nc2ccccc2s1)N1CCN(S(=O)(=O)c2cccs2)CC1	nt	-0.8	2.2	-4.11*	-40.8	0.00704	0.00528	0.0377	0.00405	0.0181	0.011
Cc1ccccc1Cn1c(O)c(N=NC(=S)Nc2ccccc2F)c2ccccc21	-30.0	-1.2	4.2	9.56*	-8.4	?	0.0254*	0.036	?	?	?
O=C(Nc1cccc(C(=O)N2CCCc3ccccc32)c1)c1ccccc1	6.8	nt	nt	nt	nt	nt	nt	nt	nt	nt	nt
SMILES	Pf gamet viab	bCat nuc transl	MT stabilize HCS	Cl transport mod	WT yeast gro inh	KCC2 sec1	KCC2 bumet counter	KCC2 sec2	HEK counter1	KCC2 ouabain	HEK counter2
NC(=O)c1c(NC(NC(=O)c2ccco2)C(=O)c2ccc(Cl)cc2)sc2c1CCCC2 (stereo not given)	nt	nt	2.0	0.355	21.4	nt	nt	nt	nt	nt	nt
O=C(NCCN=C1NS(=O)(=O)c2ccccc21)c1ccncc1	25.7	nt	2.0	7.02*	-36.8	0.0109	0.00582	0.0321	?	0.0222	0.01
COc1ccc(-c2cc(CNC(=O)CN(C)Cc3ccccc3)on2)cc1	nt	-3.4	1.5	nt	31.5	0.00576	0.00485	0.0235*	0.00683	0.0134*	0.00941
COC(=O)c1c(NC(=O)CN(c2ccccc2)S(C)(=O)=O)sc2c1CCCC2	-0.7	-1.3	3.0	0.0324	15.3	nt	nt	nt	nt	nt	nt
NN/C(=C\[N+](=O)[O-])Nc1ccc(Cl)cc1	-3.0	-2.9	4.7	6.7*	56.1	0.0109	0.0228*	0.032	0.00999*	0.0214	0.0103
Cc1cccc2sc(NC(=O)CCn3cccc3)nc12	-0.7	-0.5	3.2	-0.575	5.8	nt	nt	nt	nt	nt	nt
Cc1ccc(CNC(=O)c2ccc(N3CCCC3=O)cc2)cc1	18.0	3.3	1.0	-4.31*	8.1	0.0158	0.00458	0.029	0.00739	0.0166	0.0109
Oc1c(N=NC(=S)Nc2ccccc2F)c2ccccc2n1Cc1ccc(Cl)cc1	nt	1.2	4.8	2.34	-17.1	nt	nt	nt	nt	nt	nt
O=C(O)CCn1c(SCc2ccccc2)nc2ccccc21	nt	-1.3	2.1	-4.16*	-3.0	0.00792	0.0059	0.035	0.00719	0.0149*	0.0102
CC(C)(C)c1cc(C(=O)NNC(=O)c2ccc(Cl)cc2)no1	8.5	-5.1	nt	93.9*	nt	0.0367*	0.103*	0.0498*	0.0571*	?	0.0255*
O=C(Nc1nnc(-c2ccc(Cl)s2)o1)C1CCCCC1	nt	nt	7.6	5.22*	17.3	0.0134*	0.0275*	0.0335	0.0186*	0.0319*	0.0121*
COc1ccc(C(=O)NC(=S)N2CCN(c3ccc([N+](=O)[O-])cc3)CC2)cc1	nt	-3.3	3.3	4.11*	21.1	0.00632	0.0124*	0.0316	0.0096*	0.0288*	0.0113*
